From ChEMBL document CHEMBL1148762, “Lysosome and HER3 (ErbB3) selective anticancer agent kahalalide F: semisynthetic modifications and antifungal lead-exploration studies” (J Med Chem, 2007)
pIC50: −log10 of the molar value. Values after ≈ are worked out from the molar mass of the structure shown. Active and inactive are the calls of the source. No cut-off for these calls is given here.

Tests used:
[1] = tested on: Aspergillus fumigatus; assay: Antimicrobial activity against Aspergillus fumigatus ATCC 90906; type: functional, organism-based
[2] = tested on: Candida albicans; assay: Antimicrobial activity against Candida albicans ATCC 90028; type: functional, organism-based
[3] = tested on: Mycobacterium tuberculosis; assay: Antibacterial activity against Mycobacterium tuberculosis H37Rv at 16 ug/mL by micro plate alamar blue assay; type: functional
Procedure, shortened: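 M. tuberculosis H37Rv ATCC 27294 grown in BACTEC 12B medium; microplate Alamar blue assay (MABA). Primary screen at a single concentration of 16 µg/mL, read as percent inhibition.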

[4] = tested on: Mycobacterium intracellulare; assay: Antimicrobial activity against Mycobacterium intracellular ATCC 23068; type: functional, organism-based
[5] = tested on: Staphylococcus aureus; assay: Antimicrobial activity against methicillin-resistant Staphylococcus aureus; type: functional, organism-based
[6] = tested on: Escherichia coli; assay: Antimicrobial activity against Escherichia coli; type: functional, organism-based
[7] = tested on: Cryptococcus neoformans; assay: Antimicrobial activity against Cryptococcus neoformans ATCC 90113; type: functional, organism-based
[8] = tested on: Fusarium solani; assay: Fungistatic activity against Fusarium solani at 30 uM after 72 hrs by microtiter plate assay; type: functional, organism-based
Procedure, shortened: (§1)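 Conidia come from 7-day potato dextrose agar cultures, filtered and set photometrically (625 nm) to 3 × 10^5 conidia/mL. They are exposed to compound at 30 µM in 96-well microdilution broth at 24 ± 1 °C under a 12 h photoperiod. After 72 h, 20 µL per well is subcultured on drug-free potato dextrose agar at 28 °C for 3 days. No regrowth is scored fungicidal; regrowth is scored fungistatic.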

[9] = tested on: Fusarium oxysporum; assay: Antimicrobial activity against Fusarium oxysporum at 3 uM after 48 hrs by microtiter assay; type: functional
Procedure, shortened: (§2)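 96-well microdilution broth assay with conidia (3 × 10^5 conidia/mL, harvested from 7-day PDA cultures and filtered) against F. oxysporum, F. proliferatum and F. solani at 0.3, 3 and 30 µM. Plates were held at 24 ± 1 °C under a 12 h photoperiod. Growth was read at 620 nm at 24, 48 and 72 h and reported as percent inhibition from mean absorbance with standard error.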

[10] = tested on: Fusarium proliferatum; assay: Antimicrobial activity against Fusarium proliferatum at 0.3 uM after 72 hrs by microtiter assay; type: functional; procedure, shortened: as §2
[11] = tested on: Fusarium solani; assay: Antimicrobial activity against Fusarium solani at 3 uM after 48 hrs by microtiter assay; type: functional; procedure, shortened: as §2
[12] = tested on: Fusarium proliferatum; assay: Antimicrobial activity against Fusarium proliferatum at 30 uM after 48 hrs by microtiter assay; type: functional; procedure, shortened: as §2
[13] = tested on: Fusarium proliferatum; assay: Fungistatic activity against Fusarium proliferatum at 30 uM after 72 hrs by microtiter plate assay; type: functional, organism-based; procedure, shortened: as §1
[14] = tested on: Fusarium proliferatum; assay: Antimicrobial activity against Fusarium proliferatum at 0.3 uM after 48 hrs by microtiter assay; type: functional; procedure, shortened: as §2
[15] = tested on: Fusarium oxysporum; assay: Fungistatic activity against Fusarium oxysporum at 30 uM after 72 hrs by microtiter plate assay; type: functional, organism-based; procedure, shortened: as §1
[16] = tested on: Fusarium oxysporum; assay: Antimicrobial activity against Fusarium oxysporum at 30 uM after 72 hrs by microtiter assay; type: functional; procedure, shortened: as §2
[17] = tested on: Fusarium solani; assay: Antimicrobial activity against Fusarium solani at 30 uM after 48 hrs by microtiter assay; type: functional; procedure, shortened: as §2
[18] = tested on: Fusarium proliferatum; assay: Antimicrobial activity against Fusarium proliferatum at 30 uM after 72 hrs by microtiter assay; type: functional; procedure, shortened: as §2
[19] = tested on: Fusarium solani; assay: Antimicrobial activity against Fusarium solani at 0.3 uM after 72 hrs by microtiter assay; type: functional; procedure, shortened: as §2
[20] = tested on: Fusarium oxysporum; assay: Antimicrobial activity against Fusarium oxysporum at 30 uM after 48 hrs by microtiter assay; type: functional; procedure, shortened: as §2
[21] = tested on: Fusarium solani; assay: Antimicrobial activity against Fusarium solani at 3 uM after 72 hrs by microtiter assay; type: functional; procedure, shortened: as §2
[22] = tested on: Fusarium solani; assay: Antimicrobial activity against Fusarium solani at 30 uM after 72 hrs by microtiter assay; type: functional; procedure, shortened: as §2
[23] = tested on: Fusarium proliferatum; assay: Antimicrobial activity against Fusarium proliferatum at 3 uM after 72 hrs by microtiter assay; type: functional; procedure, shortened: as §2
[24] = tested on: Fusarium oxysporum; assay: Antimicrobial activity against Fusarium oxysporum at 0.3 uM after 72 hrs by microtiter assay; type: functional; procedure, shortened: as §2
[25] = tested on: Fusarium proliferatum; assay: Antimicrobial activity against Fusarium proliferatum at 3 uM after 48 hrs by microtiter assay; type: functional; procedure, shortened: as §2
[26] = tested on: Fusarium oxysporum; assay: Antimicrobial activity against Fusarium oxysporum at 0.3 uM after 48 hrs by microtiter assay; type: functional; procedure, shortened: as §2
[27] = tested on: Fusarium solani; assay: Antimicrobial activity against Fusarium solani at 0.3 uM after 48 hrs by microtiter assay; type: functional; procedure, shortened: as §2
[28] = tested on: Fusarium oxysporum; assay: Antimicrobial activity against Fusarium oxysporum at 3 uM after 72 hrs by microtiter assay; type: functional; procedure, shortened: as §2
[29] = tested on: Fusarium solani; assay: Fungicidal activity against Fusarium solani at 30 uM after 72 hrs by microtiter assay; type: functional, organism-based
Procedure, shortened: (§3)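 After 72 h of microtiter broth exposure at 30 µM, 20 µL from each well was plated onto compound-free potato dextrose agar and incubated 3 days at 28 °C. No regrowth was scored fungicidal; regrowth was scored fungistatic.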

[30] = tested on: Fusarium proliferatum; assay: Fungicidal activity against Fusarium proliferatum at 30 uM after 72 hrs by microtiter plate assay; type: functional, organism-based; procedure, shortened: as §3
[31] = tested on: Mycobacterium tuberculosis; assay: Antibacterial activity against Mycobacterium tuberculosis H37Rv by micro plate alamar blue assay; type: functional
[32] = tested on: Fusarium proliferatum; assay: Antifungal activity against Fusarium proliferatum at 20 ug/mL after 3 days by fluorescence assay; type: functional, organism-based
Procedure, shortened: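 Fusarium proliferatum conidia in potato dextrose broth in a tube with the coumarin (DEAC)-labelled probe at 20 µg/mL, held at 24 ± 1 °C. Hyphae and mycelia were viewed at 4, 8, 16, 24, 48 and 72 h by light and epifluorescence microscopy at 400× and 1000×. Conidia were first checked for autofluorescence.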

[33] = tested on: Fusarium oxysporum; assay: Fungicidal activity against Fusarium oxysporum at 30 uM after 72 hrs by microtiter plate assay; type: functional, organism-based; procedure, shortened: as §3

SMILES | pIC50 [1] | pIC50 [2] | inhibition at 16 µg/mL [3] | pIC50 [4] | pIC50 [7] | inhibition at 3 µM [9] | inhibition at 0.3 µM [10] | inhibition at 3 µM [11] | inhibition at 30 µM [12] | inhibition at 0.3 µM [14] | Activity [15] | inhibition at 30 µM [16] | inhibition at 30 µM [17] | inhibition at 30 µM [18] | inhibition at 0.3 µM [19] | inhibition at 30 µM [20] | inhibition at 3 µM [21] | inhibition at 30 µM [22] | inhibition at 3 µM [23] | inhibition at 0.3 µM [24] | further results
CC(C)CCC[C@H]1CC(=O)N[C@H](Cc2c[nH]c3ccccc23)C(=O)N2CCC[C@H]2C(=O)N[C@@H](CCCNC(=N)N)C(=O)O1 [KAHALALIDE D] | < 4.47 | < 4.47 | 49% | < 4.47 | < 4.47 | – | – | – | – | – | – | – | – | – | – | – | – | – | – | – | Activity [5]: inactive; Activity [6]: inactive
O=C1C2CC=CCC2C(=O)N1SC(Cl)(Cl)Cl (configuration not stated) [CAPTAN] | – | – | – | – | – | 7.6% | 3% | 5.1% | 100% | 6% | Active | 98.1% | 90.7% | 100% | 0% | 99.5% | 0% | 47.9% | 0% | 0% | Activity [8]: Active; Activity [13]: Active; inhibition at 3 µM [25]: 12%; inhibition at 0.3 µM [26]: 0.2%; inhibition at 0.3 µM [27]: 0%; inhibition at 3 µM [28]: 0%
C/C=C1\NC(=O)[C@H](Cc2ccccc2)NC(=O)[C@@H](C(C)C)NC(=O)[C@@H]([C@@H](C)CC)NC(=O)[C@H](NC(=O)[C@H](NC(=O)[C@H](CCCN)NC(=O)[C@H]2CCCN2C(=O)[C@@H](NC(=O)[C@H](NC(=O)[C@H](NC(=O)[C@@H](NC(=O)CCCC(C)C)C(C)C)[C@H](C)OC(C)=O)C(C)C)C(C)C)[C@@H](C)CC)[C@@H](C)OC(=O)[C@H](C(C)C)NC1=O | 5.47 | 5.48 | 94% | 4.84 | 5.72 | 0% | 0.3% | 0% | 70.8% | 0% | Active | 74.4% | 80.9% | 34.7% | 0% | 78.5% | 0% | 96.7% | 0.3% | 0% | Activity [29]: Active; MFC [1]: 10 µM (≈ 15.2 µg/mL); MIC [1]: 10 µM (≈ 15.2 µg/mL); MFC [2]: 20 µM (≈ 30.4 µg/mL); MIC [2]: 10 µM (≈ 15.2 µg/mL); Activity [30]: Active; MIC [31]: 15.4 µg/mL (≈ 10.1 µM); MBC [4]: > 20 µM; MIC [4]: > 20 µM; inhibition at 3 µM [25]: 0%; inhibition at 0.3 µM [26]: 0%; inhibition at 0.3 µM [27]: 0%; MFC [7]: 5 µM (≈ 7.6 µg/mL); MIC [7]: 5 µM (≈ 7.6 µg/mL); inhibition at 3 µM [28]: 0%
C/C=C1\NC(=O)[C@H](Cc2ccccc2)NC(=O)[C@@H](C(C)C)NC(=O)[C@@H]([C@@H](C)CC)NC(=O)[C@H](NC(=O)[C@H](NC(=O)[C@H](CCCNC(=O)c2cc3ccc(N(CC)CC)cc3oc2=O)NC(=O)[C@H]2CCCN2C(=O)[C@@H](NC(=O)[C@H](NC(=O)[C@H](NC(=O)[C@@H](NC(=O)CCCC(C)C)C(C)C)[C@H](C)O)C(C)C)C(C)C)[C@@H](C)CC)[C@@H](C)OC(=O)[C@H](C(C)C)NC1=O | – | – | – | – | – | – | – | – | – | – | – | – | – | – | – | – | – | – | – | – | Activity [29]: inactive; Activity [32]: inactive; Activity [30]: inactive; Activity [33]: inactive
